The source made the active and inactive calls. The calls are words filed in the database; no cut-off is given here.
Key:
[1] = test system: Nucleic Acid; test: Induction of DNA damage-mediated relaxation of Escherichia coli super coiled pBR322 DNA assessed as formation of open circular form-2 DNA after 3 hrs under light condition by UV transilluminator; type: nucleic-acid assay
How it was run: (§1)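 Supercoiled pBR322 (25 ng/µL) in 20 mM Tris–HCl pH 7.5 with 50 µM compound under light irradiation for 3 h; irradiated DNA alone as control. Products resolved on 1% agarose in 0.5× TAE containing 0.5 µg/mL EB, 80 V, 1.5 h.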

[2] = test system: MCF7; test: Cytotoxicity against human MCF7 cells after 48 hrs by MTT assay; type: functional, cell-based; conditions: MCF7, 48 h
How it was run: (§2)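 MTT assay, cells incubated 48 h with a range of compound concentrations. MTT (5 mg/mL in PBS) added, 3 h, formazan dissolved in lysis buffer (200 g/L SDS, 50% formamide, pH 4.7), absorbance read at 570 nm. At least three independent experiments; mean percent absorbance plotted against concentration to give IC50.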

[3] = test system: SMMC-7721; test: Cytotoxicity against human SMMC7721 cells after 48 hrs by MTT assay; type: functional, cell-based; conditions: SMMC-7721, 48 h; how it was run: as §2
[4] = test system: Nucleic Acid; test: Induction of DNA damage-mediated relaxation of Escherichia coli super coiled pBR322 DNA assessed as formation of linear form-3 DNA after 12 hrs under dark condition by UV transilluminator; type: nucleic-acid assay
How it was run: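 Supercoiled pBR322 (25 ng/µL) in 20 mM Tris–HCl pH 7.5 with 50 µM compound, 12 h at 4 °C in the dark. Quenched with loading buffer; 1% agarose gel in 0.5× TAE with 0.5 µg/mL EB, 80 V, 1.5 h.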

[5] = test system: Nucleic Acid; test: Binding affinity to calf thymus DNA assessed as DNA intercalation at 100 uM by UV-visible spectrophotometry; type: nucleic-acid assay; conditions: Bos taurus; 25 uM; in the assay text read “at 25 uM” for “at 100 uM”
How it was run: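 UV–vis titration: compound fixed at 25 µM, CT DNA concentration increased; bathochromic shift and hypochromicity taken as the sign of intercalation, isosbestic point followed.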

[6] = test system: Nucleic Acid; test: Induction of DNA damage-mediated relaxation of Escherichia coli super coiled pBR322 DNA assessed as formation of linear form-3 DNA after 3 hrs under light condition by UV transilluminator; type: nucleic-acid assay; how it was run: as §1
[7] = test system: Nucleic Acid; test: Binding affinity to DNA assessed as decrease in ethidium bromide fluorescence at 5 uM by fluorescence spectroscopy; type: nucleic-acid assay
How it was run: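 Fluorescence displacement of ethidium bromide bound to DNA; loss of EB fluorescence taken as displacement by the test agent. Compound alone with DNA measured as a control for the compound's own fluorescence.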

[8] = test system: Nucleic Acid; test: Binding affinity to calf thymus DNA assessed as increase in DNA viscosity by viscometric titration; type: nucleic-acid assay; conditions: Bos taurus
How it was run: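 CT DNA sonicated 10 min and filtered through 0.45 µm membrane; DNA 100 µM. Titrations in an Ubbelohde viscometer in a thermostated bath held at 25 ± 0.1 °C.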

| Activity [5] | Activity [7] | Activity [8] | Structure (SMILES) | Activity [1] | IC50 [2] [nM] | IC50 [3] [nM] | Activity [4] | Activity [6] |
| --- | --- | --- | --- | --- | --- | --- | --- | --- |
| – | – | – | N#CC(C#N)=c1c2cccc3cccc(c32)n1CCBr | Active | 5380 | 210 | Active | – |
| Active | – | – | CC(=O)n1c(=C(C#N)C#N)c2cccc3cccc1c32 | Active | 3 | 115 | Active | – |
| inactive | – | – | N#CC(C#N)=c1c2cccc3cccc(c32)n1C(=O)c1ccccc1 | Active | 15300 | 8800 | Active | – |
| Active | Active | Active | C#CCn1c(=C(C#N)C#N)c2cccc3cccc1c32 | Active | 12500 | 728 | Active | Active |
| – | – | – | C=CCn1c(=C(C#N)C#N)c2cccc3cccc1c32 | Active | 4730 | 175 | Active | Active |
| – | – | – | N#CC(C#N)=c1c2cccc3cccc(c32)n1CCCCl | Active | 6930 | 354 | Active | – |
| – | – | – | N#CCn1c(=C(C#N)C#N)c2cccc3cccc1c32 | Active | 13500 | 260 | Active | Active |

Source: ChEMBL document CHEMBL1158582, “Novel DNA intercalators without basic side chains as efficient antitumor agents: design, synthesis and evaluation of benzo-[c,d]-indol-malononitrile derivatives” (Bioorg Med Chem, 2010)
